Results reported in ChEMBL document CHEMBL1123129, “Hypolipidemic activity of indan-1,3-dione derivatives in rodents” (J Med Chem, 1985).

Key:
Assay type in all cases: functional
Mus musculus [1] = assay: Hypolipidemic activity in CF1 male mice at a dose of 20 mg/kg per day, serum cholesterol measured on the 9th day
Summary of the method: (§1)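 CF1 male mice (~30 g) were given 20 mg/kg per day ip at 11:00 a.m.; N = 6 per group. Tail-vein serum was collected in nonheparinized microcapillaries. Cholesterol was measured on days 9 and 16 by modified Liebermann–Burchard on duplicate 25 µL samples. Triglyceride was measured on day 16 in a separate group, duplicate 50 µL. Values are % control ± SD; Student's t test.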

Mus musculus [2] = assay: Hypolipidemic activity in CF1 male mice at a dose of 20 mg/kg per day, serum triglyceride measured on the 16th day; summary of the method: as §1
Mus musculus [3] = assay: Hypolipidemic activity in CF1 male mice at a dose of 20 mg/kg per day, serum cholesterol measured on the 16th day; summary of the method: as §1
Mus musculus [4] = assay: Compound was evaluated for the hypolipidemic activity in CF1 male mice at a dose of 20 mg/kg per day intraperitoneally for serum triglyceride at 16th day.; conditions: route intraperitoneal
Summary of the method: (§2)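 CF1 male mice (~30 g) were dosed ip daily. Tail-vein blood was collected on day 9 and day 16 between 8:00 and 9:30 a.m. Serum cholesterol was measured by modified Liebermann–Burchard on duplicate 25-µL samples. Triglyceride was measured on day 16 in a separate group, duplicate 50-µL samples. Values are % control, mean ± SD, N = 6; Student's t test.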

Mus musculus [5] = assay: Compound was evaluated for the hypolipidemic activity in CF1 male mice at a dose of 20 mg/kg per day intraperitoneally for serum cholesterol at 16th day.; conditions: route intraperitoneal; summary of the method: as §2
Mus musculus [6] = assay: Compound was evaluated for the hypolipidemic activity in CF1 male mice at a dose of 20 mg/kg per day intraperitoneally of serum cholesterol at 9th day; conditions: route intraperitoneal; in the assay text read “150 mg/kg” for “20 mg/kg”; summary of the method: as §2

Structure (SMILES): CCOc1ccc(C2C(=O)c3ccccc3C2=O)cc1
- Serum cholesterol, % of control (Mus musculus [1]): 66%
- Serum triglyceride, % of control (Mus musculus [2]): 81%
- Serum cholesterol, % of control (Mus musculus [3]): 59%

Structure (SMILES): Cc1ccc(C2C(=O)c3ccccc3C2=O)cc1
- Serum cholesterol, % of control (Mus musculus [1]): 68%
- Serum triglyceride, % of control (Mus musculus [2]): 42%
- Serum cholesterol, % of control (Mus musculus [3]): 65%

Structure (SMILES): CCCCCC1C(=O)c2ccccc2C1=O
- Serum cholesterol, % of control (Mus musculus [1]): 65%
- Serum triglyceride, % of control (Mus musculus [2]): 70%
- Serum cholesterol, % of control (Mus musculus [3]): 64%

Structure (SMILES): CC1C(=O)c2ccccc2C1=O
- Serum cholesterol, % of control (Mus musculus [1]): 74%
- Serum triglyceride, % of control (Mus musculus [2]): 61%
- Serum cholesterol, % of control (Mus musculus [3]): 58%

Structure (SMILES): O=C1c2ccccc2C(=O)C1c1cccc(Cl)c1
- Serum cholesterol, % of control (Mus musculus [1]): 70%
- Serum triglyceride, % of control (Mus musculus [2]): 70%
- Serum cholesterol, % of control (Mus musculus [3]): 60%

Structure (SMILES): CCCCC1C(=O)c2ccccc2C1=O
- Serum cholesterol, % of control (Mus musculus [1]): 74%
- Serum triglyceride, % of control (Mus musculus [2]): 63%
- Serum cholesterol, % of control (Mus musculus [3]): 58%

Structure (SMILES): O=C(O)c1ccc(C2C(=O)c3ccccc3C2=O)cc1
- Serum cholesterol, % of control (Mus musculus [1]): 95%
- Control (Mus musculus [4]): 95%
- Control (Mus musculus [5]): 78%

Structure (SMILES): O=C1CC(=O)c2ccccc21
- Serum cholesterol, % of control (Mus musculus [1]): 74%
- Serum triglyceride, % of control (Mus musculus [2]): 79%
- Serum cholesterol, % of control (Mus musculus [3]): 60%

Structure (SMILES): Cc1cccc(C2C(=O)c3ccccc3C2=O)c1
- Serum cholesterol, % of control (Mus musculus [1]): 75%
- Serum triglyceride, % of control (Mus musculus [2]): 51%
- Serum cholesterol, % of control (Mus musculus [3]): 71%

Structure (SMILES): O=C1c2ccccc2C(=O)C1c1ccccc1 [PHENINDIONE]
- Serum cholesterol, % of control (Mus musculus [1]): 64%
- Serum triglyceride, % of control (Mus musculus [2]): 60%
- Serum cholesterol, % of control (Mus musculus [3]): 60%

Structure (SMILES): O=C1c2ccccc2C(=O)C1c1ccc(Cl)cc1Cl
- Serum cholesterol, % of control (Mus musculus [1]): 89%
- Serum triglyceride, % of control (Mus musculus [2]): 87%
- Serum cholesterol, % of control (Mus musculus [3]): 73%

Structure (SMILES): O=C1c2ccccc2C(=O)C1c1ccccc1Cl
- Serum cholesterol, % of control (Mus musculus [1]): 75%
- Serum triglyceride, % of control (Mus musculus [2]): 55%
- Serum cholesterol, % of control (Mus musculus [3]): 56%

Structure (SMILES): O=C1c2ccccc2C(=O)C1c1c(Cl)cccc1Cl
- Serum cholesterol, % of control (Mus musculus [1]): 71%
- Serum triglyceride, % of control (Mus musculus [2]): 61%
- Serum cholesterol, % of control (Mus musculus [3]): 68%

Structure (SMILES): Cc1ccccc1C1C(=O)c2ccccc2C1=O
- Serum cholesterol, % of control (Mus musculus [1]): 73%
- Serum triglyceride, % of control (Mus musculus [2]): 49%
- Serum cholesterol, % of control (Mus musculus [3]): 69%

Structure (SMILES): O=C1c2ccccc2C(=O)C1c1ccc(Cl)cc1 [CLORINDIONE]
- Serum cholesterol, % of control (Mus musculus [1]): 64%
- Serum triglyceride, % of control (Mus musculus [2]): 47%
- Serum cholesterol, % of control (Mus musculus [3]): 63%

Structure (SMILES): COc1ccc(C2C(=O)c3ccccc3C2=O)c(OC)c1
- Serum cholesterol, % of control (Mus musculus [1]): 89%
- Serum triglyceride, % of control (Mus musculus [2]): 87%
- Serum cholesterol, % of control (Mus musculus [3]): 74%

Structure (SMILES): O=C1c2ccccc2C(=O)C1c1ccc(Cl)c(Cl)c1
- Serum cholesterol, % of control (Mus musculus [1]): 93%
- Serum triglyceride, % of control (Mus musculus [2]): 89%
- Serum cholesterol, % of control (Mus musculus [3]): 84%

Structure (SMILES): COc1ccccc1C1C(=O)c2ccccc2C1=O
- Serum cholesterol, % of control (Mus musculus [1]): 79%
- Serum triglyceride, % of control (Mus musculus [2]): 48%
- Serum cholesterol, % of control (Mus musculus [3]): 72%

Structure (SMILES): COc1ccc(C2C(=O)c3ccccc3C2=O)cc1OC
- Serum cholesterol, % of control (Mus musculus [1]): 75%
- Serum triglyceride, % of control (Mus musculus [2]): 66%
- Serum cholesterol, % of control (Mus musculus [3]): 69%

Structure (SMILES): COc1cccc(C2C(=O)c3ccccc3C2=O)c1
- Serum cholesterol, % of control (Mus musculus [1]): 75%
- Serum triglyceride, % of control (Mus musculus [2]): 55%
- Serum cholesterol, % of control (Mus musculus [3]): 67%

Structure (SMILES): Cc1ccc(C2C(=O)c3ccccc3C2=O)c(C)c1
- Serum cholesterol, % of control (Mus musculus [1]): 61%
- Serum triglyceride, % of control (Mus musculus [2]): 58%
- Serum cholesterol, % of control (Mus musculus [3]): 54%

Structure (SMILES): CCCC1C(=O)c2ccccc2C1=O
- Serum cholesterol, % of control (Mus musculus [1]): 68%
- Serum triglyceride, % of control (Mus musculus [2]): 52%
- Serum cholesterol, % of control (Mus musculus [3]): 66%

Structure (SMILES): CCOC(=O)C(C)(C)Oc1ccc(Cl)cc1 [CLOFIBRATE]
- Serum triglyceride, % of control (Mus musculus [2]): 75%
- Control (Mus musculus [6]): 88%
- Serum cholesterol, % of control (Mus musculus [3]): 87%

Structure (SMILES): O=C1c2ccccc2C(=O)C1c1ccc(-c2ccccc2)cc1
- Serum cholesterol, % of control (Mus musculus [1]): 78%
- Serum triglyceride, % of control (Mus musculus [2]): 63%
- Serum cholesterol, % of control (Mus musculus [3]): 64%

Structure (SMILES): O=C1c2ccccc2C(=O)C1c1ccc(Br)cc1 [BROMINDIONE]
- Serum cholesterol, % of control (Mus musculus [1]): 72%
- Serum triglyceride, % of control (Mus musculus [2]): 66%
- Serum cholesterol, % of control (Mus musculus [3]): 56%

Structure (SMILES): O=C(O)c1ccccc1C1C(=O)c2ccccc2C1=O
- Serum cholesterol, % of control (Mus musculus [1]): 79%
- Control (Mus musculus [4]): 52%
- Control (Mus musculus [5]): 78%

Structure (SMILES): O=C1c2ccccc2C(=O)C1c1ccc2ccccc2c1
- Serum cholesterol, % of control (Mus musculus [1]): 72%
- Serum triglyceride, % of control (Mus musculus [2]): 66%
- Serum cholesterol, % of control (Mus musculus [3]): 66%

Structure (SMILES): CCC1C(=O)c2ccccc2C1=O
- Serum cholesterol, % of control (Mus musculus [1]): 63%
- Serum triglyceride, % of control (Mus musculus [2]): 63%
- Serum cholesterol, % of control (Mus musculus [3]): 60%
